# Assay outcomes deposited in PubChem by The Scripps Research Institute Molecular Screening Center.
# Shown are actives, neighbours in structure and some others; about 2% of the full set was active somewhere.
# LEDGF integ inh: blocks HIV-1 LEDGF/p75-dependent DNA integration | TR-FRET IN-LEDGF/p75 DNA integration, Eu/Cy5 | inhibition, % at 3.7 µM | actives 0.64% (n = 370,000) | AID 743269;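 active means inhibition above the screen-wide mean plus 3 SD, cut at about 13% in these data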;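 further: signal is the Cy5 over europium emission ratio at 671 and 618 nm; 0% = plate median of compound wells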
# MBD2 DNA inh: inhibitors of human MBD2 binding to methylated oligonucleotide; Q9UBB5; actives 0.31% (n = 370,000); inhibition, % at 4.4 µM; TR-FRET; in the data active means inhibition above about 13%
# Target sequence (Q9UBB5 whole entry, looked up): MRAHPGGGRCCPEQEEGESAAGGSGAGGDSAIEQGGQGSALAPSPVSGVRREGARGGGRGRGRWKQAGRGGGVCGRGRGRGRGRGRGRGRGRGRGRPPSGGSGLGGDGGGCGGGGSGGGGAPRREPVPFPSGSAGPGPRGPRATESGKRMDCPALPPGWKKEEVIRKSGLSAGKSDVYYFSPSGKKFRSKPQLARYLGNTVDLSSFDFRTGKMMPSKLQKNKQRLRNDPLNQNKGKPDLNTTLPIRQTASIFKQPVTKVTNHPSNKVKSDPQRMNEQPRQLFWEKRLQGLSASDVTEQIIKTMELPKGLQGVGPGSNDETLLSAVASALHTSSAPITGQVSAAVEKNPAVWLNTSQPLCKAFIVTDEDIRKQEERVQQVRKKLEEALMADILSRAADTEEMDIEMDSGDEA
# UHRF1 MBD2 ctr: human UHRF1 methylated DNA binding inhibitors. UHRF1 binding to methylated oligo, TR-FRET. Q96T88. inhibition, % at 4.4 µM. actives 0.75% (n = 370,000). AID 687016;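 further: UHRF1 SRA domain binding a hemimethylated CpG hairpin DNA probe; 0% = median of test compound wells and 100% = reference inhibitor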
# ARFGAP1 inh: rat ARFGAP1 inhibition. Arfgap1-stimulated ARF1 GTP hydrolysis, GDP FP detection. inhibition, % at 16.5 µM. actives 0.26% (n = 360,000). AID 651572;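 active means inhibition above a per-plate limit, mean inhibition of low control wells plus 3 SD, cut at about 25% in these data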;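 further: 0% = DMSO wells with enzyme and 100% = wells lacking Arfgap1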
# Target sequence (Q62848 1-136 limits assumed): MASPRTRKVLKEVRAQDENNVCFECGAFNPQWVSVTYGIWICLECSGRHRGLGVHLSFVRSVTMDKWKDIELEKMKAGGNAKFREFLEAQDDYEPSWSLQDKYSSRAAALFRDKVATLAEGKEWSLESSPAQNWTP
#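 system = rat Arfgap1 catalytic domain, aa 1-136 | technique = FP, GDP Alexa 633 tracer displaced from anti-GDP antibody, 620/688 nm | compound = one concentration, 16.5 µM, DMSO 1.26% | medium = HEPES-based buffer, pH 7.5 | timing = compound-enzyme preincubation 20 min, reaction 120 min, detection 60 min, 25 °C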
# TCR CD3 inh: blocks the human TCR-CD3 interaction; TAMRA-labeled TCR probe fluorescence, biochemical; inhibition, % at 9.4 µM; actives 0.37% (n = 360,000); AID 651800; in the data active means inhibition above about 19%;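 further: recombinant mutant TCR 2C K166C tagged with TAMRA read by polarization; 0% = receptor in buffer alone and 100% = receptor with positive control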
# ASAP1 GAP inh: blocks human ASAP1-stimulated Arf1 GTP hydrolysis; Q9ULH1; inhibition, % at 16.5 µM; actives 0.19% (n = 360,000); AID 624377; GDP FP detection; in the data active means inhibition above about 25%;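 further: 0% = vehicle with enzyme and substrate and 100% = no enzyme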
# UHRF1 DNA bind: UHRF1 methyl-oligo binding inhibition as MBD2 counter-screen. UHRF1 binding to methylated oligonucleotide, TR-FRET. inhibition, % at 4.4 µM. shares compounds with MBD2 DNA inh. actives 25% (n = 1,000). AID 720530;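 further: UHRF1 SRA domain binding a labeled hemimethylated CpG hairpin DNA; 0% = vehicle only and 100% = reference inhibitor with vehicle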
# MBD2 confirm: confirmation of human MBD2-DBD methylated oligonucleotide binding inhibitors. shares compounds with MBD2 DNA inh. TR-FRET MBD2-DBD binding to methylated oligonucleotide. inhibition, % at 4.4 µM. actives 26% (n = 1,000). AID 720531; in the data active means inhibition above about 14%
# The depositor's hits bear a star; . = not tested or not shown. Unless noted, no stated cut-off is given here; in the data, active means inhibition above about 21%; inactive means the rest.
SMILES,LEDGF integ inh,MBD2 DNA inh,UHRF1 MBD2 ctr,ARFGAP1 inh,TCR CD3 inh,ASAP1 GAP inh,UHRF1 DNA bind,MBD2 confirm
C=CC[C@H](CC(=O)NCCO)C(=O)N[C@@H](COC(=O)[C@H](CC=C)CC(=O)OC(C)(C)C)Cc1c[nH]c2ccccc12,0.2,-4.2,-0.2,7.6,4.0,7.5,.,.
Nc1ccc2nc(SCC(=O)c3ccccc3)sc2c1,-1.5,-2.7,-6.8,-2.0,-6.9,6.4,.,.
COc1ccc(S(=O)(=O)NC(C)C(=O)NCc2ccccn2)cc1Cl (stereo not given),3.4,-3.4,3.8,-8.4,-1.2,1.7,.,.
Cc1ccc(NC(=O)CCS(=O)(=O)c2ccc3nc(C)sc3c2)c(C)c1,-2.0,-7.8,-0.8,-10.9,8.0,-4.0,.,.
O=C(NNC(=O)c1cc(Cl)ccc1[N+](=O)[O-])c1csc(N2CCOCC2)n1,-4.8,-3.5,2.9,-4.3,-2.0,0.5,.,.
O=c1oc2ccccc2nc1/C=C(\O)c1ccccc1,-1.2,-16.3,-6.6,-1.8,3.7,1.4,.,.
Cc1c(NS(=O)(=O)c2ccccc2)c(=O)n(-c2ccccc2)n1C,4.5,-3.0,-0.1,3.5,4.4,-8.1,.,.
O=C(c1cc(COc2ccc(F)cc2F)on1)N1CCCC(c2ccccc2)C1 (stereo not given),4.9,14.9*,24.6*,2.6,-2.8,-0.1,3.9,2.2
O=C(O)CCCc1nc(-c2ccc(Cl)cc2)no1,-4.3,0.6,2.2,2.3,-1.3,-6.7,.,.
COc1ccccc1NC(=O)Nc1ccc(CC#N)cc1,0.6,60.4*,-2.5,-3.6,5.5,-15.9,8.1,1.9
COc1cccc(CN(C)C(=O)Cn2cc(C)c(=O)[nH]c2=O)c1,5.6,1.8,3.2,14.4,-3.0,5.4,.,.
COc1ccc(C(C)C)cc1S(=O)(=O)Nc1ccncc1,4.2,0.1,2.0,-0.9,1.6,-2.2,.,.
O=C(N/N=C/C=C/c1ccccc1)c1cc(C2CC2)[nH]n1,0.3,20.6*,-2.2,-2.1,-0.9,14.7,1.4,0.0
OCCCNCc1cccc2ccccc12,3.3,14.9*,18.5,1.9,0.3,4.7,4.7,18.9*
COc1ccc(/C=C/C(=O)O/N=C(\N)c2ccccn2)cc1OC,-1.4,-7.1,-4.5,2.3,3.2,9.0,.,.
O=C(COC(=O)c1cccnc1)NC1CCCc2ccccc21 (stereo not given),-5.8,3.7,0.4,-4.0,-3.9,-0.7,.,.
CN(Cc1ccc(Cl)cc1)C(=O)c1ccc(S(=O)(=O)NCc2ccco2)cc1,-5.8,36.9*,4.7,9.3,4.6,3.7,5.5,1.5
COc1ccc(Br)c(C(=O)Nc2nc3ccccc3[nH]2)c1,7.0,36.4*,2.0,1.6,-4.0,-1.3,10.1,2.2
Cc1cc(S(=O)(=O)NCC(c2ccccc2)c2ccccc2)ccc1-n1cnnn1,4.1,14.2*,17.5,1.3,-4.3,-0.3,2.6,4.4
c1ccc(-n2nc3c(ccc4cnnc43)[nH]2)cc1,-0.8,14.9*,18.9,4.6,-5.3,-6.1,4.1,4.3
COc1cccc(-n2c(=O)c3c(C)c(C(=O)N(C)C)sc3n(CC(=O)NCC3CCCO3)c2=O)c1 (stereo not given),-8.4,16.4*,-1.9,-6.2,-3.4,-8.2,8.5,3.5
NC(=O)NN=C1CCC(OCc2ccccc2)CC1CC(=O)O (stereo not given),2.7,4.9,3.0,-7.2,-5.7,11.0,.,.
COc1cccc(CN2CCNC(=O)C2CC(=O)N2CCCCO2)c1OC (stereo not given),-0.7,2.3,-1.5,1.3,5.7,1.3,.,.
CC(C)CCn1cnc2c1c(=O)[nH]c(=O)n2Cc1ccccc1,1.0,89.7*,-2.1,3.0,-0.6,2.5,4.8,2.2
O=C(NC12CC3CC(CC(C3)C1)C2)N1CCN(c2ncccn2)CC1,-2.9,5.1,-0.3,8.5,-0.1,6.7,.,.
SMILES,LEDGF integ inh,MBD2 DNA inh,UHRF1 MBD2 ctr,ARFGAP1 inh,TCR CD3 inh,ASAP1 GAP inh,UHRF1 DNA bind,MBD2 confirm
COc1ccc(-c2nc3c(C)cc(Br)cn3c2Cc2ccsc2)cc1OC,-3.0,-1.8,-1.5,0.5,-3.0,4.6,.,.
COc1ccc(CNC(=O)C[C@H]2C[C@H](C(=O)N3CCOCC3)[C@@]3(CCC4CCCC4)c4[nH]c5cc(CCC(=O)N(C)C)ccc5c4CCN3C2=O)cc1OC,-2.4,1.9,0.2,22.0,-1.4,-0.5,.,.
CC12CCC(=O)N1C(C(=O)Nc1ccc(Br)cc1Cl)CS2 (stereo not given),-1.2,-4.7,-3.5,-6.0,9.4,10.1,.,.
O=C(CSc1cccc[n+]1[O-])Nc1cc([N+](=O)[O-])ccc1Cl,-1.6,13.4*,0.9,-7.6,3.8,3.0,9.5,4.5
O=C(COC(=O)CCCNC(=O)c1ccc(Cl)cc1)Nc1ccc(Br)cc1,2.5,13.3*,22.9*,2.4,-3.5,6.2,2.5,2.1
Cc1cccc(N2CC(C(=O)Nc3cccc(S(=O)(=O)N4CCCCC4)c3)CC2=O)c1C (stereo not given),0.0,80.6*,4.0,8.4,0.0,4.6,4.0,0.7
Cc1c[n+]([O-])n(-c2ccc(C(=O)O)cc2)n1,-3.9,15.2*,20.6,-2.3,5.7,-5.0,9.9,5.8
CCOC(=O)c1cccc(NC(=O)CCNS(=O)(=O)c2ccc3c(c2)CCN3C(=O)CC)c1,-0.6,4.2,-2.1,-11.1,1.3,7.0,.,.
COc1cc2c(cc1NC(=O)COC(=O)Cn1cnc3ccccc31)oc1ccccc12,-1.6,18.6*,-4.2,-5.8,3.5,8.9,2.6,2.6
